An excerpt weighted towards active compounds, which were near 2.9% of everything screened.
MC4R barr agon: MC4R agonists recruiting beta-arrestin, primary screen, cell-based, luminescence, agonist arm of biased-ligand search | U2OS MC4R beta-arrestin complementation; percent of melanotan II response, DMSO zero | activation, % at 8.9 µM | 360,000 tested, 0.98% active | AID 540308, 2011;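 active means activation above a per-plate cutoff, the mean activation of sample wells on that plate plus 3 SD, cut at about 8% in these data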
MC4R antagonist: MC4R antagonists of cAMP signaling, primary screen, cell-based, TR-FRET, antagonist arm of biased-ligand search; Melanocortin receptor 4 (Homo sapiens), P32245; 360,000 tested, 0.48% active; MC4R-expressing cells, MTII-stimulated cAMP, LANCE TR-FRET; inhibition, % at 6.5 µM;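 active means inhibition above its plate's cutoff, the mean of tested wells on that plate plus 3 SD, cut at about 29% in these data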;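 further: 0% = Melanotan II alone and 100% = Melanotan II plus saturating MCL0020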
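Material – human MC4R-expressing U2OS cells · Repeats – no replicates · Detection – TR-FRET with Eu-cAMP and labeled anti-cAMP, 671 nm · Times – compound 30 min, challenge 1 h, detection 1 h · Compound – single nominal compound dose of 6.5 µM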
Calb FLC: C. albicans growth inhibition with fluconazole, primary screen, CaCi-2 strain, Alamar Blue fluorescence; C. albicans CaCi-2 + fluconazole, 48 h; growth inhibition, % (no concentration beside the values); 300,000 tested, 0.57% active;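 active means growth inhibition above about 58% in most replicates, limit read from the data, passing the limit was not always enough; inconclusive means exactly half the replicates above a set limit; inactive means most replicates below a set limit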;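 further: all wells also contain fluconazole at 8 µg/ml as a sub-toxic cotreatment; 0% = median of DMSO wells and 100% = median of geldanamycin control wells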
TAG inh: inhibitors of triacylglycerol accumulation, primary screen, cell-based, uHTS, fluorescence, H9c2; 230,000 tested, 0.66% active; H9c2 cells, Nile Red lipid (TAG) fluorescence; cells loaded with 200 µM oleic acid; AID 651582, 2012; inhibition, % at 12.5 µM;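 active means pattern-corrected inhibition of lipid staining of at least 50% with the nuclear-stain viability signal not falling by more than 50%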;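 further: 0% = DMSO wells and 100% = triacsin C control wells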
Efflux pump mplx: inhibitors of Candida efflux pumps in yeast, primary screen, S. cerevisiae, Nile Red, multiplex. S. cerevisiae Candida pump triplex. inhibition, % at 10 µM. 330,000 tested, 0.44% active;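 active means plate passing quality check with inhibition over a set limit, or well fluorescence over plate mean plus 4 SD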;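 further: Nile Red retained in pooled yeast measured as flow cytometry median fluorescence; 0% = buffer negative control and 100% = Enniatin B positive control; higher means more Nile Red kept so more efflux inhibition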
GalR3 antag: GalR3 antagonists in HEK293 cells, primary screen, cell-based, fluorescence readout; HEK293 GalR3-CNG cAMP membrane potential fluorescence; galR3 body fused to GalR1 C-terminus; AID 651719, 2012; Galanin receptor type 3 (Homo sapiens), O60755; 360,000 tested, 0.44% active; inhibition, % at 3 µM;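 active means inhibition above the screen-wide average plus 3 SD, cut at about 13% in these data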;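 further: forskolin and galanin both at EC90 stimulate the cells; cAMP rise reported by CNG channel membrane potential dye signal; 0% = forskolin plus galanin with DMSO and 100% = forskolin alone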
MC4R barr ag: MC4R beta-arrestin agonists, retest, confirmation, cell-based, luminescence, U2OS; shares compounds with MC4R barr agon; activation, % at 8.9 µM; AID 602192, 2012; 2,400 tested, 31% active; U2OS MC4R beta-arrestin recruitment; scaled DMSO 0%, Melanotan II 100%;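 active means mean activation across replicates above the hit cutoff set in the earlier primary screen, cut at about 8% in these data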
MOR DOR agonist: agonists of MOR-DOR heterodimerization, counter-screen for MC4R biased agonist project, cell-based, luminescence | shares compounds with MC4R barr agon | U2OS PathHunter beta-arrestin, beta-gal luminescence; percent of deltorphin B response, DMSO zero | activation, % at 9.2 µM | 2,400 tested, 5.8% active;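 active means mean activation across replicates exceeds the hit threshold derived in the earlier primary screen, cut at about 18% in these data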;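 further: 100% = deltorphin B at 0.9 µM final and 0% = DMSO alone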
Target sequence (P35372 whole entry, looked up): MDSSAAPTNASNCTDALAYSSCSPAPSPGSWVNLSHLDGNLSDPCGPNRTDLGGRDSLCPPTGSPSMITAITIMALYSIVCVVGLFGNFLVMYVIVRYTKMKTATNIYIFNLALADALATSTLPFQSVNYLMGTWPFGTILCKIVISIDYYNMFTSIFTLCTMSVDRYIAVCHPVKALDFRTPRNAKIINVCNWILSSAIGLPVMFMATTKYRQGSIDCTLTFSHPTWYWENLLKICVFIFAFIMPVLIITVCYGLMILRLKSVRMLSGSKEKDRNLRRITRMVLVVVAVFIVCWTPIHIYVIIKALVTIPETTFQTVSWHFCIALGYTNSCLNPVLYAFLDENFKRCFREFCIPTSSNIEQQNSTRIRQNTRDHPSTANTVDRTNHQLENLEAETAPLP
Target sequence (P41143 whole entry, looked up): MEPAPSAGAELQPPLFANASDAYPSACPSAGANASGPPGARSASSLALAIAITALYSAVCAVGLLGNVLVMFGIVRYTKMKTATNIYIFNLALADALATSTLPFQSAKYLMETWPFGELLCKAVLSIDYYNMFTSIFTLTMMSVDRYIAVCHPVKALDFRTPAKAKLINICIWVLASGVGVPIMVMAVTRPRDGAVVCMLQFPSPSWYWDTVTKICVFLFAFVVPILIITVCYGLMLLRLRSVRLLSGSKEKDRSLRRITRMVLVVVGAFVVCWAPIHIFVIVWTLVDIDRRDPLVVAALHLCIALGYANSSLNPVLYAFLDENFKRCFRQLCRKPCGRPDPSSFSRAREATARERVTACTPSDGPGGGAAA
* hit, by the source's call; ? = inconclusive; · = not tested or not shown.

SMILES	MC4R barr agon	MC4R antagonist	Calb FLC	TAG inh	Efflux pump mplx	GalR3 antag	MC4R barr ag	MOR DOR agonist
CN(C)C(=O)c1cccc(-c2cnc3c(NC=O)cc(-c4ccccc4Cl)cn23)c1	9.8*	-18	·	-2	·	2	8.9*	3
CC1(Cc2ccccc2Cl)C(=O)Nc2ccc(OC(F)(F)F)cc21 (stereo not given)	4	8	·	-4	·	-5	·	·
COc1cccc(C(=O)Nc2nnc(-c3cccs3)s2)c1	15*	-3	1	9	0	-5	0	4
C[C@H](CO)N1C[C@H](C)[C@H](CN(C)C(=O)Nc2ccc(C(F)(F)F)cc2)OCc2cnnn2CCCC1=O	0	3	·	-5	·	-7	·	·
O=C(/C=C/c1ccc(Cl)cc1)Nc1ccccc1N1CCOCC1	9.7*	2	-12	·	1	-3	3	2
COc1ccc(-c2cc3ccccc3oc2=O)cc1NC(=O)c1ccc([N+](=O)[O-])o1	-1	5	6	·	0	-7	·	·
Cc1ccc(-c2nc(C=Nc3cccc(C)c3)c(O)o2)cc1	14*	-2	-16	-12	0	-7	7	1
CC1CC(=Cc2ccc(N)cc2)C(=O)O1 (stereo not given)	-1	-1	·	16	·	0	·	·
O=C(Nc1ccccc1)c1ccc(-c2ccc([N+](=O)[O-])cc2)o1	1	2	-16	·	0	-9	·	·
Cc1ccc(-n2nnnc2SCC(=O)Nc2nc(-c3ccc(F)cc3)cs2)cc1C	24*	3	-1	·	0	-3	13*	4
COc1ccc(F)cc1-c1cc(NC=O)c2ncc(-c3cccc(C(=O)N(C)C)c3)n2c1	7	-20	·	50	·	2	·	·
Cc1ccc(N2CCN(C3=NC(=O)/C(=C\c4cn[nH]c4-c4ccccc4)S3)CC2)cc1	18*	8	59	·	0	-7	4	3
Cc1nc2c(OCc3cc(Cl)cc(Cl)c3)cccn2c1N(C)C(=O)CCC1CCCC1	2	8	·	5	·	-7	·	·
CCCC1NC(=O)c2cccnc2-n2c1nc1cc(C)cc(C)c1c2=O (stereo not given)	0	24	·	19	·	3	·	·
Cn1c(SCC(=O)NC2CCCCC2)nnc1C(F)(F)F	-1	3	·	2	·	-1	·	·
Cc1ccc(NC(=O)CCSc2ccccc2)c(C)c1	0	-2	-10	-11	0	·	·	·
Cc1ccc(C)c(NC(=O)Cc2csc(-c3ccccc3)n2)c1	1	6	-1	·	0	-3	·	·
COC(=O)c1cc(Nc2cc(C)c3c(O)cccc3n2)cc(C(=O)OC)c1	12*	12	6	15	0	-3	7	8
Cc1nn(Cc2c(F)c(F)c(F)c(F)c2F)c(C)c1NC(=O)c1cccc(COc2ccccc2Cl)c1	17*	9	-4	·	0	-2	6	3
O=C(NCc1ccco1)c1cc(-c2ccc3c(c2)OCO3)on1	12*	4	-7	·	0	-8	6	5
CCOc1ccc(NC(=NCc2ccc3c(c2)OCO3)SC2CC(=O)N(c3ccccc3)C2=O)cc1 (stereo not given)	18*	1	11	0	0	-6	7	7
COc1ccc(-c2cc3ccccc3oc2=O)cc1NC(=O)c1ccc(Br)o1	13*	3	-1	·	0	-2	3	3
COc1c(C(=O)Nc2ccc3[nH]c(=O)[nH]c3c2)cc2ccccc2c1Br	12*	7	-3	-1	0	-2	5	17
Cc1c(CCOC(=O)c2ccc(Cl)cc2Cl)sc[n+]1CC(=O)c1ccc(Br)cc1	28*	8	·	-1	0	-6	23*	23*
Cc1ccc([C@@H]2CC(=O)[C@@H]3CN(S(=O)(=O)c4ccc(C)cc4)[C@H](c4ccccc4)C[C@@H]3N2S(=O)(=O)c2ccc(C)cc2)cc1	·	·	·	·	·	2	·	·
SMILES	MC4R barr agon	MC4R antagonist	Calb FLC	TAG inh	Efflux pump mplx	GalR3 antag	MC4R barr ag	MOR DOR agonist
NNC(=O)c1ccc(OCC2CC(c3ccc(Cl)cc3)=NO2)cc1 (stereo not given)	12*	10	-1	-7	0	0	0	5
O=Cc1cn(-c2ccccc2)nc1-c1ccc(F)cc1	3	22	19	·	0	-12	·	·
COc1ccccc1-n1cc(-c2ccc(Br)cc2)[nH]c1=S	1	6	-6	·	0	-7	·	·
COc1ccc(S(=O)(=O)Nc2ccc3c(c2)OCO3)cc1OC	-2	10	1	·	0	-7	·	·
CCn1c2ccccc2c2cc(NC(=O)COc3ccccc3)ccc21	26*	-7	9	-3	0	-6	2	3
Cc1onc(-c2ccccc2Cl)c1C(=O)NNC(=O)C1CCN(Cc2ccccc2)CC1	-4	-2	-2	1	0	0	·	·
COc1ccc(CC(=O)Nc2sc3c(c2C(N)=O)CCCC3)cc1	1	6	-1	·	0	-7	·	·
COc1ccc(NC(=O)COC(=O)c2cc(SC)ccc2Cl)c(OC)c1	22*	7	6	·	0	-5	9.1*	12
CCN=C1SC(CC(=O)Nc2sc3c(c2C#N)CCCC3)C(=O)N1CC (stereo not given)	12*	-2	-5	·	0	9	2	7
O=C(/C=C/c1ccc(Br)cc1)N1CCN(c2cccc(C(F)(F)F)c2)CC1	14*	11	10	·	0	-2	-3	5
COc1ccccc1NC(=O)Cn1nnc(C(=O)NCc2ccc3c(c2)OCO3)c1N	-2	-3	-1	·	0	-6	·	·
NS(=O)(=O)c1cccc(NC(=O)COC(=O)Cc2ccc(S(=O)(=O)N3CCOCC3)s2)c1	0	8	·	-8	·	-5	·	·
CCN(CC)C(=O)CSc1nc2ccccc2c(=O)n1-c1cccc(OC)c1	0	-3	-10	-24	0	2	·	·
O=C(NCc1ccc2c(c1)OCO2)C(=O)NCC1OCCN1S(=O)(=O)c1ccc(Cl)cc1 (stereo not given)	-1	1	-1	16	0	-3	·	·
COc1ccccc1Nc1nnc(SCC(=O)Nc2cc(C)on2)s1	30*	5	-4	·	0	-5	3	7

Screening results deposited in PubChem BioAssay by several laboratories.
